The RNAGym collection of RNA variant scans (doi:10.1126/science.aae0568)
Variants at the floor of the assay were thinned out.

B1: tRNA (parent)
chain: GUUCCGUUGGCGUAAUGGUAACGCGUCUCCCUCCUAAGGAGAAGACUGCGGGUUCGAGUCCCGUACGGAACG

Variants of: B1
Test: yeast fitness relative to wild type (ratio to wild type); higher = fitter; tRNA-Arg(CCU), competitive growth, 37 C, YPD
How it was run: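 Changes in genotype frequencies gave Darwinian fitness relative to wild type. Frequencies were read by 100-nucleotide paired-end sequencing of gene amplicons before and after pooled Saccharomyces cerevisiae strains, carrying tRNA-Arg(CCU) gene variants at the native locus, were competed in YPD at 37°C for 24 hours in six replicates. A genotype was kept only with ≥ 100 starting reads, and estimates < 0.5 were set to 0.5.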

Variant	yeast fitness
GUUCCGUUGGCGUAAUGGUAACGGGUCGCCCUUCUAAGGAGUAGACUGCAGGUUCGAGUCCCGUACGGAACG [C24G U28G C33U A42U G50A]	≤ 0.5
GUUCCGUUGGCGUAAUGGUAACGGGUCUCCCUCCGAAGGAGAAGACUGCGGGUUCGAGUCCCGUAUGGAACG [C24G U35G C66U]	≤ 0.5
GUUCCGUUGGCGUAAUGGUAACGUGUCUCCCUCCUGAGGAGAAGACUGCGGGUUCGAGUCCCCUACGGAACG [C24U A36G G63C]	≤ 0.5
GUUCCGUUGGCGUAAUGGUAACGGGUCUCCCUCCUAAGGAGAAGACUGCGGGGUCGGGUCCCGUACGGAACG [C24G U53G A57G]	0.545
GUUCCGUUGGCGUAAUGGUAACGGGUCCCCCUCCUAAGGAGAAGACUGCGGGUUCGAGUCCCGUACGGAACG [C24G U28C]	0.508
GUUCCGUUGGCGUAAUGGUAACGGGACUCCCUCCUAAGGAGAAGAAUGCGGGUUCGACUCCCGUACGGAACG [C24G U26A C46A G58C]	≤ 0.5
GUUCCGUUGGCGUAAUGGUAACGUGUCUCCCUCCUUAGGAGAAGACUGGGGGUUCGAGUCCCGUACGGAACG [C24U A36U C49G]	0.544
GUUCCGUUGGCGUAAUGGUAACGUGUCUCCCUCCUCAGGAGAACACUGCGGGUUCGAGUCCAGUACGGAACG [C24U A36C G44C C62A]	0.752
GUUCCGUUGGCGUAAUGGUAACGGGUCUCCCUCCUAAGGAGAAGACUGCGCGUUCGAGUCCCGUACGGAACG [C24G G51C]	0.537
GUUCCGUUGGCGUAAUGGUAACGGGUCUCCCUCCUAAGGAGAACACUGCGGGUUCGAGUCCCGUACGUAACG [C24G G44C G68U]	0.663
GUUCCGUUGGCGUAAUGGUAACGGGUCUCCCUCCUAAGGAGAAGACUGCGGGUCCGAGUCCCGUACGCAACG [C24G U54C G68C]	≤ 0.5
GUUCCGUUGGCGUAAUGGUAACGGAUCUCCGUCCUAAGGAGAAGACUGCGGGUUCGAGUCCCGUACGGAACG [C24G G25A C31G]	0.703
GUUCCGUUGGCGUAAUGGUAACGUGUCUCCCUCCUUAGGAGAAGACUGCGGGUUGGGGUCCCCUACGGAACG [C24U A36U C55G A57G G63C]	≤ 0.5
GUUCCGUUGGCGUAAUGGUAACGUGUCUCCCUCCUCAGGAGAAGCCUGCGGGUUUGAGUCCCGUACGGAUCG [C24U A36C A45C C55U A70U]	≤ 0.5
GUUCCGUUGGCGUAAUGGUAACGGGUCCCCCUCCUAAGGAGAAGACUGCCGGUUCGAGUCCCGUACGGAACG [C24G U28C G50C]	≤ 0.5
GUUCCGUUGGCGUAAUGGUAACGGAUCUCGCUCCUAAGGAGAAGACUGCGGGUUCGAGUCCCGUACGGAACG [C24G G25A C30G]	≤ 0.5
GUUCCGUUGGCGUAAUGGUAACGGGUCUCCCUCCUAAGAAGAAGACUGCGGGUUCGAGUCCCGUACGGAACG [C24G G39A]	0.643
GUUCCGUUGGCGUAAUGGUAACGGCUCUCGCCCCUAAGGAGAAGACUGCGGGUUCGAAUUCCGUACGGAACG [C24G G25C C30G U32C G58A C60U]	≤ 0.5
GUUCCGUUGGCGUAAUGGUAACGGGUCUCCCUCCUAAGGAGAAGACUCCGGGUUCGGGUCCCGUACGCAACG [C24G G48C A57G G68C]	≤ 0.5

Variant	yeast fitness
GUUCCGUUGGCGUAAUGGUAACGGGACUCCCUUCUAAGGAGAAGACUGCGGGUUCGAGUCCCGUACGGAACG [C24G U26A C33U]	≤ 0.5
GUUCCGUUGGCGUAAUGGUAACGGGCCUCCUUCCUAAGGAGAAGACUGCGGGUUCGAGUCCCGUACGGAACG [C24G U26C C31U]	0.747
GUUCCGUUGGCGUAAUGGUAACGGGUCUCCCUCCUAAGGAGAAGACUGCGGGUUCGAGUCCCGUAAGGAACG [C24G C66A]	0.576
GUUCCGUUGGCGUAAUGGUAACGGGUCUCCCUCCUAAGGAGAAGACUGCAGGUUCGGGUCCCGUACGGAACG [C24G G50A A57G]	≤ 0.5
GUUCCGUUGGCGUAAUGGUAACGGGUCUCCCUCCUAAGGAAAAAACUGCGGGAUCGAGUCCCGUAUGGAACG [C24G G41A G44A U53A C66U]	≤ 0.5
GUUCCGUUGGCGUAAUGGUAACGGGUCUCCCUCCUAAGCAGAAGACUGCGGGUUCGGGUCCCGUGCGGAACG [C24G G39C A57G A65G]	≤ 0.5
GUUCCGUUGGCGUAAUGGUAACGGGUCUCCCUCCUAACGAGAAGAAUGCGGGUUCGAGUCCCGUACGGAACG [C24G G38C C46A]	≤ 0.5
GUUCCGUUGGCGUAAUGGUAACGUGUCUCCCUCCUGAGGAGAAGACUGCGGGUUGGAGUCCCGUACGGAACG [C24U A36G C55G]	≤ 0.5
GUUCCGUUGGCGUAAUGGUAACGGGUCUCCCUCCUAAGGAGAAGACUGCGGGUUCCAGCCCCGUACGGAACG [C24G G56C U59C]	≤ 0.5
GUUCCGUUGGCGUAAUGGUAACGGCUCUCCCUCCUAAGGCGUAGACAGCGGGUUCGAGUCGCGUAGGGAACG [C24G G25C A40C A42U U47A C61G C66G]	0.509
GUUCCGUUGGCGUAAUGGUAACGGGACUCCCUCCAAAGGAGAAGACUGCGGGUUUGAGUCCCGUGCGGCACG [C24G U26A U35A C55U A65G A69C]	≤ 0.5
GUUCCGUUGGCGUAAUGGUAACGGGUCGCCCUCCUAAGGAGAAGAGUGCGGGUUCGAGUCCCGUACUGAACG [C24G U28G C46G G67U]	≤ 0.5
GUUCCGUUGGCGUAAUGGUAACGGGUCUCCCUCCUAAGGAGAAGACUGCGGGUUCGAGUCCCGUACGAAACG [C24G G68A]	0.653
GUUCCGUUGGCGUAAUGGUAACGGGUCUCCCUCCUAAGGAGAAGACUACGGGUUCGACUCCCGUACGGAACG [C24G G48A G58C]	0.735
GUUCCGUUGGCGUAAUGGUAACGGGUCUCCCUCCUAAGGAGAAGACUGCGGGUGGGAGUCCUGUACGGAACG [C24G U54G C55G C62U]	≤ 0.5
GUUCCGUUGGCGUAAUGGUAACGGGUCUCCCUCCUAAGGAGAAGACUGCGGGUCAGAGUCCCGUUCGGAACG [C24G U54C C55A A65U]	≤ 0.5
GUUCCGUUGGCGUAAUGGUAACGGGUCUCCCUCCAAAGGAGAAGACUCCGGGUUCGAGUCCCGUACGGAACG [C24G U35A G48C]	≤ 0.5
GUUCCGUUGGCGUAAUGGUAACGGCUCUCGCCCCUAAGGAGAAGACUGCGGGUUCGAGUCCCGUACGGACCG [C24G G25C C30G U32C A70C]	0.533
GUUCCGUUGGCGUAAUGGUAACGGCUCUCCCUCCUAAGGAGAAGGCUGCGGGUUCGAGUACCGUACGGAACG [C24G G25C A45G C60A]	0.617
